Measured values taken from ChEMBL document CHEMBL5260818, “Anti-influenza activity of diazaadamantanes combined with monoterpene moieties” (Bioorg Med Chem Lett, 2017).
pIC50: −log10 of the molar value.

How the values were obtained:
Influenza A virus [1] = assay: Antiviral activity against Influenza A virus A/Puerto Rico/8/34 (H1N1) infected in MDCK cells assessed as inhibition of viral growth preincubated with cells for 1 hrs followed by compound addition and measured after 24 hrs by TCD titration based assay; type: functional, organism-based
Procedure, shortened: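 Compounds dissolved in DMSO and diluted in MEM with 1 μg/ml trypsin, then added to MDCK cells for 1 h at 36 °C before infection (moi 0.01). Cultures were kept 24 h at 36 °C, 5% CO2. Supernatant virus progeny was grown in MDCK cells for 48 h, then titred by hemagglutination. Each concentration was run in triplicate, and IC50 was calculated.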

[2] = Selectivity index, ratio of CC50 for cytotoxicity against MDCK cells to IC50 for antiviral activity against Influenza A virus A/Puerto Rico/8/34 (H1N1) infected in MDCK cells assessed as inhibition of viral growth; type: toxicity, cell-based; conditions: dog, read-out: Ratio CC50/IC50
Procedure, shortened: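 SI is CC50 (MTT, uninfected MDCK, 48 h) divided by IC50 (hemagglutination titre of progeny virus from MDCK cells infected at moi 0.01 after 1 h compound pre-incubation), both from triplicate concentration series.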

[3] = Cytotoxicity against MDCK cells incubated for 48 hrs by MTT assay; type: toxicity, cell-based, Canis lupus familiaris; conditions: dog
Procedure, shortened: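 Uninfected MDCK cells were exposed to the dissolved compounds for 48 h at 36 °C, 5% CO2. Cells were washed twice with PBS, then given MTT ([…] in PBS) for 1 h. Formazan was dissolved in DMSO and OD read at 535 nm against concentration. Three parallels per concentration, and CC50 was calculated.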

Influenza A virus [4] = assay: Antiviral activity against Influenza A virus A A/California/07/09 (H1N1)pdm09; type: functional, organism-based

Structure (SMILES) | pIC50 (Influenza A virus [1]) | selectivity ratio [2] | CC50 at 48 h [3] | pIC50 (Influenza A virus [4])
CC(N)C12CC3CC(CC(C3)C1)C2 (stereo unspecified) [RIMANTADINE] | 4.38 | 8 |  | 
CC(CCCC(C)(C)O)CCNC1C2(C)CN3CN(C2)CC1(C)C3 (stereo unspecified) | 3.87 | 7 | 979 µM | 
CC1=CC[C@@H](CC2N3CC4(C)CN2CC(C)(C3)C4=O)C1(C)C (stereo partly specified) | < 3.48 | < 2 | 533 µM | 
CC(CCCC(C)(C)O)CC1N2CC3(C)CN1CC(C)(C2)C3=O (stereo unspecified) | 3.59 | 3 | > 904 µM | 
CC(=O)[C@@H]1C[C@H](CC2N3CC4(C)CN2CC(C)(C3)C4=O)C1(C)C (stereo partly specified) | < 3.03 |  | > 943 µM | 
CC(C)=CCCC(C)CC1N2CC3(C)CN1CC(C)(C2)C3=O (stereo unspecified) | 4.18 | 3 | 178 µM | 
CC(C)=CCC/C(C)=C\C1N2CC3(C)CN1CC(C)(C2)C3=O (stereo unspecified) | < 4.00 | 2 | 242 µM | 
CC(C)=CCCC(C)CCNC1C2CC3CC(C2)CC1C3 (stereo unspecified) |  |  |  | 4.74
CC(C)=CCC/C(C)=C\CNC1C2(C)CN3CN(C2)CC1(C)C3 (stereo unspecified) | < 2.98 |  | > 1040 µM | 
CC12CN3CC(C)(CN(C1)C3C1=CC(=O)[C@H]3C[C@@H]1C3(C)C)C2=O (stereo partly specified) | 3.95 | 8 | 907 µM | 
CC12CN3CN(C1)CC(C)(C3)C2N (stereo unspecified) | 3.84 | > 13 | > 1820 µM | 
CC(C)=CCCC(C)CCNC1C2(C)CN3CN(C2)CC1(C)C3 (stereo unspecified) | 5.10 | 30 | 239 µM | 
CC12CN3CC(C)(CN(C1)C3C1=CC[C@H]3C[C@@H]1C3(C)C)C2=O (stereo partly specified) | < 3.00 |  | > 1000 µM | 
CC12CN3CN(C1)CC(C)(C3)C2NCC1=CC[C@H]2C[C@@H]1C2(C)C (stereo partly specified) | 4.19 | 3 | 196 µM | 
